Screening results deposited in PubChem by Broad Institute.
In the library only some 3.1% were active in any assay of this set; here they are far more common.
Ecoli rRNA inh – reduced GFP signal of wild-type E. coli, primary screen, bacterial rRNA inhibitor project, GFP/RFP fluorescence, OD600, single point. 350,000 compounds, 1.6% hits. AID 720706, 2013. GFP signal change (wild-type ribosome), % (test concentration not listed). E. coli WT GFP vs humanized-ribosome RFP mutants, 24 h; stronger effect = lower value; DMSO median 0, no signal -100;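 active = significant combined selectivity score with lowered wild-type GFP, culture density cut under 30%, mutant RFP and density less affected; inactive = any of these conditions unmet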
miR-122 sensor – miR-122 Renilla sensor signal increase in Huh7, primary screen, miR-122 inhibitor project, cell-based, single point, plate reader; 340,000 compounds, 0.3% hits; Huh7 miR-122 Renilla luciferase sensor, 48 h; neutral wells = 0, positive control = 100; activation (reporter increase), % at 12.5 µM;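 active = mean replicate activation score at least 90 and every replicate individually at or above 90; inconclusive = only one of the two criteria met; inactive = neither criterion met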;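 also: higher luciferase means less miR-122 activity so hits act as miR-122 inhibitors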
DENV2 CPE rescue – inhibitors of DENV2 cytopathic effect, primary screen, cell-based, plate reader, single concentration | CPE inhibition, % at 9.99 µM | DENV2-infected cells, cytopathic effect rescue | 350,000 compounds, 1.7% hits; in the data active = CPE inhibition above about 20%, passing the limit was not always enough; inconclusive = no clear call, values can overlap the other calls; tested in BHK-21 cells;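 also: 0% = median of neutral control wells and 100% = median of positive control wells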
Cneo AK release – Cryptococcus neoformans cell lysis inducers, primary screen, AK release luminescence, single concentration; 360,000 compounds, 0.2% hits; lysis activity, % at 15 µM; C. neoformans lysis, adenylate kinase release luminescence, 4 h; normalised: neutral wells 0, clomiphene wells 100;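 active = mean lysis activity across replicates of at least 80%, whatever share of replicates individually reach that level; inactive = mean lysis activity below 80%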
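Material: C. neoformans cells | Amount: Yeast cell density of 5 × 10^6 cells/mL | Medium: Fresh YPD growth medium | Dosing: Single dose | Times: Static 4 h at 37 °C with compound, 1 h detection | Detection: AK luminescence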
E-selectin induc – E-selectin induction in HUVECs, primary screen, imaging, HUVEC, immunofluorescence imaging, single point; P16581; normalized: neutral wells 0, TNF-alpha wells 100; activation, % at 7.58 µM; 260,000 compounds, 0.37% hits; AID 686992, 2013;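 active = mean E-selectin-positive cell signal at least 10% of the positive control, reached in at least 60% of replicates, without over 20% cell loss; inconclusive = no rule given, readout overlaps actives, possibly toxicity-flagged; inactive = the rest, including those meeting only one limit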
Target sequence (P16581 whole entry, looked up): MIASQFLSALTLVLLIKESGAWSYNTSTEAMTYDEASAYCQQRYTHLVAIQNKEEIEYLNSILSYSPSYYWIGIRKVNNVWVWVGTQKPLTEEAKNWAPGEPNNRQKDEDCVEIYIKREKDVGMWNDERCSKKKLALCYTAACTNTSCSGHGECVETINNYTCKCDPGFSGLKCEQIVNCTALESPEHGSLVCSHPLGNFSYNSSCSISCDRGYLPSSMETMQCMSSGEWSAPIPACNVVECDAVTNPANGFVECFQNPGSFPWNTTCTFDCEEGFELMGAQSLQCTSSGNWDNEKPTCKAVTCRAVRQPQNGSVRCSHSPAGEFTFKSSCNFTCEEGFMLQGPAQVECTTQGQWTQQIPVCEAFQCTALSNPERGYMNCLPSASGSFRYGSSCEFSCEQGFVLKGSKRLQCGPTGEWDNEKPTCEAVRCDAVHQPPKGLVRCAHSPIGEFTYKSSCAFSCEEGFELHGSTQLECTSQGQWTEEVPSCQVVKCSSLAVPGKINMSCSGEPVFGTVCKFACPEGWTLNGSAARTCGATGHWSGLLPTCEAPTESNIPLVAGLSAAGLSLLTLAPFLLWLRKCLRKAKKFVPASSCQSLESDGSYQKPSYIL
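Assay system: HUVEC primary endothelial cells. Input: 3,000 HUVEC seeded per well. Doses: one compound dose added by pin transfer. Read-out basis: % PE-positive cells. Benchmarks: TNF-alpha high, DMSO low. Detection: immunofluorescence imaging. Buffer or medium: EGM-2, gelatin.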
The depositor's hits bear a star; ? = inconclusive; . = not tested or not shown; ! = a repeat was not active; [ ] = another dose, or the depositor's remark.

SMILES | Ecoli rRNA inh | miR-122 sensor | DENV2 CPE rescue | Cneo AK release | E-selectin induc
C[C@@H]1CN([C@@H](C)CO)C(=O)Cc2cc(NC(=O)Nc3ccc(F)cc3)ccc2O[C@@H]1CN(C)Cc1ccc(C(=O)Nc2ccccc2N)cc1 | . | -5[16.7 µM] | . | . | 0
C[C@@H]1CN([C@@H](C)CO)C(=O)c2cc(NC(=O)Nc3cccc4ccccc34)ccc2O[C@@H](C)CCCCO[C@@H]1CN(C)S(=O)(=O)c1ccc(F)cc1 | 6 | -7[16.7 µM] | 21* | -2 | 0
O=C1Nc2ccc([N+](=O)[O-])cc2OC1CCN1CCN(Cc2ccc3c(c2)OCO3)CC1 (centres undefined) | 2 | 153* | 1 | -2 | -1
CC(C)C#Cc1ccc([C@H]2[C@H](CO)N3CCCCN(CC4CC4)C[C@@H]23)cc1 | 6 | -29[16.7 µM] | 26* | 50 | 0
COc1ccc(NC(=O)N[C@@H]2CC[C@@H](CCNC(=O)c3cc(Cl)cc(Cl)c3)O[C@@H]2CO)cc1 | 1 | . | 6 | -5 | -2
COc1ccc2c3c([nH]c2c1)[C@@H](CO)N(C(=O)NC(C)C)CC31CN(Cc2ccccc2)C1 | 0 | . | 3 | . | 0
O=C(CCc1nnc(Cc2c[nH]c3ccccc23)o1)NCCC1CCCCO1 (centres undefined) | 6 | . | 54* | 2 | 1
C[C@H]1CN([C@@H](C)CO)C(=O)c2cccc(NC(=O)Nc3ccc(F)cc3)c2O[C@H]1CN(C)C(=O)Nc1ccc(C(F)(F)F)cc1 | -6 | -23[16.7 µM] | 3 | -1 | -9
Cc1cccc(N(C(=O)Nc2ccc(Cl)cc2)C2=NCC(C)S2)n1 (centres undefined) | -29* | -1 | 1 | 1 | 1
Cc1ccc(S(=O)(=O)Nc2ccc3c(c2)C(=O)N([C@H](C)CO)C[C@H](C)[C@H](CN(C)S(C)(=O)=O)OCCCC[C@H](C)O3)cc1 | -2 | 4[16.7 µM] | 18 | 0 | 0
COc1ccc([C@@H]2CC=C(C(=O)O)[C@H](c3ccc(C)cc3)N2S(=O)(=O)c2ccc(C)cc2)cc1OC | 1 | 0 | ? | 5 | 1
CCN(CC(=O)Nc1c(F)cccc1F)C(=O)c1ccc(C(=O)c2ccccc2)cc1 | 7 | . | 11 | . | -1
COc1cccc(C(=O)Nc2cccc(C(=O)N3CCOCC3)c2)c1 | . | . | . | . | 0
COc1cccc(C2NC(=S)NC(C)=C2C(C)=O)c1 (centres undefined) | 28 | . | 57* | . | 2
CCCC(=O)Nc1ccc2c(c1)OC[C@@H](C)N(Cc1ccccn1)C[C@H](C)[C@@H](OC)CN(C)C2=O | -3 | . | 64* | -3 | 0
Oc1[nH]c2ccc(Br)cc2c1N=NC(=S)NCC1CCCO1 (centres undefined) | -32* | -1 | 4 | -1 | 0
O=C(c1ccccc1)N1CC2(C1)[C@H](c1ccccc1)[C@H](CO)N2Cc1ccccn1 | -3 | . | -2 | . | 0
Cn1cnc(CCNC(=O)C[C@@H]2CC[C@H]3[C@@H](COC[C@@H](O)CN3C(=O)Nc3ccc(F)cc3)O2)c1 | 2 | -3[16.7 µM] | 2 | 1 | 0
O=C(CC1CC1)N1CC2(C1)[C@@H](c1ccccc1)[C@@H](CO)N2C(=O)c1cnccn1 | 3 | . | 32* | . | 1
CC[C@H](C)C(C(=O)N1CCN(C(=O)OC(C)(C)C)CC1)n1cc(C(CC(C)C)NC(=O)OC(C)(C)C)nn1 (some centres undefined) | 2 | -4 | 32* | -2 | 1
Cc1ccc2c(C)c(C(=O)NCCc3ccco3)oc2c1C | -26* | 0 | -6 | -2 | 0
C[C@@H]1CN([C@@H](C)CO)C(=O)Cc2cc(NC(=O)Cc3cn(C)c4ccccc34)ccc2O[C@H]1CN(C)Cc1ccc(C(F)(F)F)cc1 | 5 | -23[16.7 µM] | -14 | 3 | 61*
C/C(=N/O)c1cccc(N2Cc3ccccc3C2)c1 | -9 | 12 | -7 | 0 | 0
CCOC(=O)Cn1c(=N)n(CCOc2cccc(C)c2)c2ccccc21 | . | -1 | . | -1 | .
COc1ccc2c3c(n(C)c2c1)[C@@H](CO)N(C(C)=O)CC31CCN(C(=O)Nc2ccc(F)cc2)CC1 | -6 | . | -2 | . | 0
SMILES | Ecoli rRNA inh | miR-122 sensor | DENV2 CPE rescue | Cneo AK release | E-selectin induc
C[C@@H]1CN([C@@H](C)CO)C(=O)c2cc(C#CC3(O)CCCC3)cnc2O[C@@H]1CN(C)Cc1cccnc1 | 4 | 24[16.7 µM] | -2 | . | 0
O=C(CNc1ccc(Br)cc1)c1ccc(O)cc1 | -45* | . | -6 | . | .
CCC(=O)N1[C@H](CO)[C@H]2c3ccccc3N(S(=O)(=O)c3ccccc3)C[C@H]21 | -1 | 25[16.7 µM] | ? | -4 | 2
Cn1c2ccccc2c2nnc(SCC(=O)Nc3ccccc3F)nc21 | 3 | . | -2 | 0 | .
CN(C)CC(=O)N1[C@@H]2c3cccc(=O)n3C[C@H]1[C@H](CO)[C@H]2C(=O)NCc1ccccc1 | 1 | . | 20* | 6 | 0
N#Cc1c(N)[nH]c(C(=O)c2ccccc2)c1-c1ccc(Cl)cc1 | -44* | . | 4 | . | .
COCCNC(=O)C[C@H]1CC[C@@H]2[C@@H](COc3ccc(NC(=O)Cc4ccccc4)cc3C(=O)N2C)O1 | 1 | 17[16.7 µM] | 16 | 52 | 0
COc1ccc(S(=O)(=O)Nc2cccc3c2O[C@H](CN(C)C(=O)Nc2c(C)noc2C)[C@H](C)CN([C@H](C)CO)C3=O)cc1 | -4 | 1[16.7 µM] | -1 | -1 | 96*
COc1cccc(NC(=O)N2C[C@H](O)COC[C@H]3O[C@@H](CC(=O)NC4CCC4)CC[C@@H]32)c1 | 2 | 2[16.7 µM] | -3 | -3 | 0
CCCCNc1c(-c2ccc(OC)c(SC(C)CC)c2)nc2cc(C)ccn12 (centres undefined) | -23 | 29 | -6 | 3 | 17
CC(C)NC(=O)N(C)C[C@@H]1Oc2ccc(NS(=O)(=O)c3cccs3)cc2CC(=O)N([C@@H](C)CO)C[C@H]1C | 3 | -6[16.7 µM] | -4 | 5 | 29*
COc1ccc([C@H]2C(C(=O)O)=C[C@@H](C(C)(C)C)N2S(=O)(=O)c2ccccc2)cc1 | 5 | 1 | 83* | 1 | 0
C(=N\Nc1nc(-c2ccccc2)cs1)/c1ccco1 | . | -5 | . | . | 0
COc1ccc(-c2csc(NC(=O)c3cccs3)c2C(=O)O)cc1OC | -34* | . | -4 | . | 0
CC(C)NC(=O)N(C)C[C@H]1Oc2c(NC(=O)C3CCOCC3)cccc2C(=O)N([C@@H](C)CO)C[C@@H]1C | 6 | -4[16.7 µM] | -6 | 44 | 0
O=c1ccc(-c2ccc([N+](=O)[O-])cc2)nn1-c1ccccc1 | 21 | 5 | 16 | . | .
O=C(NNC(=S)Nc1ccc(F)cc1)C1CC1c1ccc(Cl)cc1 (centres undefined) | -52* | . | 7 | . | -1
CO[C@H]1CN(C)C(=O)c2ccc(NC(=O)CC(F)(F)F)cc2OC[C@@H](C)N(CC2CC2)C[C@H]1C | 0 | . | 1 | . | 0
C[C@@H]1CN([C@H](C)CO)C(=O)c2c(c3ccccc3n2C)-c2ccccc2CO[C@H]1CN(C)Cc1ccc2c(c1)OCCN2C | 1 | 0 | 28*! | 2 | 0
